ChEMBL document CHEMBL1649525, “Population pharmacokinetic analysis of colistin methanesulfonate and colistin after intravenous administration in critically ill patients with infections caused by gram-negative bacteria” (Antimicrob Agents Chemother, 2009)

Experiments:
[1] = Cmax in patient with gram-negative bacterial infection at […], iv after 15 mins; type: ADME, organism-based; parameters: route intravenous; conditions: human, in vivo
Summary of the method: (§1)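 Critically ill ICU patients (n=18) received CMS 3 MU (240 mg) in 100 ml saline as a 15-min IV infusion every 8 h, reduced to 160 mg q8h if creatinine clearance was <50 ml/min. Venous plasma was taken predose and 15–465 min after the first and fourth infusions, then chilled and stored at −70°C. Colistin was measured by LC-MS/MS, and CMS after acid hydrolysis. Parameters came from NONMEM population modelling.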

[2] = test system: Pseudomonas aeruginosa; assay: Antimicrobial activity against Pseudomonas aeruginosa by EUCAST method; type: functional
[3] = (§2) Half life in peripheral compartment of patient with gram-negative bacterial infection at […], iv; type: ADME, organism-based; parameters: route intravenous; conditions: human, in vivo; summary of the method: as §1
[4] = (§3) Half life in central compartment of patient with gram-negative bacterial infection at […], iv; type: ADME, organism-based; parameters: route intravenous; conditions: human, in vivo; summary of the method: as §1
[5] = test system: Pseudomonas aeruginosa; assay: Antimicrobial activity against Pseudomonas aeruginosa by CLSI method; type: functional
[6] = test system: Acinetobacter baumannii; assay: Antimicrobial activity against Acinetobacter baumannii by EUCAST method; type: functional
[7] = Volume of distribution of central compartment in patient with gram-negative bacterial infection at […], iv; type: ADME, organism-based; parameters: route intravenous; conditions: human, in vivo; summary of the method: as §1
[8] = Clearance in patient with gram-negative bacterial infection at […], iv; type: ADME, organism-based; parameters: route intravenous; conditions: human, in vivo; summary of the method: as §1
[9] = test system: Acinetobacter baumannii; assay: Antimicrobial activity against Acinetobacter baumannii by CLSI method; type: functional
[10] = Drug concentration at steady state in patient with gram-negative bacterial infection at […], iv after 7 hrs; type: ADME, organism-based; parameters: route intravenous; conditions: human, in vivo, read-out: Css; summary of the method: as §1
[11] = test system: Homo sapiens; assay: Intercompartmental clearance in patient with gram-negative bacterial infection at […], iv; type: ADME, organism-based; parameters: route intravenous; conditions: in vivo; summary of the method: as §1
[12] = test system: Homo sapiens; assay: Volume of distribution of formed compound in patient with gram-negative bacterial infection at […], iv; type: ADME, organism-based; parameters: route intravenous; conditions: in vivo; summary of the method: as §1
[13] = test system: Homo sapiens; assay: as §2; type: ADME, organism-based; parameters: route intravenous; conditions: in vivo; summary of the method: as §1
[14] = test system: Homo sapiens; assay: as §3; type: ADME, organism-based; parameters: route intravenous; conditions: in vivo; summary of the method: as §1
[15] = test system: Homo sapiens; assay: Half life in patient with gram-negative bacterial infection at […], iv; type: ADME, organism-based; parameters: route intravenous; conditions: in vivo; summary of the method: as §1
[16] = test system: Homo sapiens; assay: Clearance of formed compound in patient with gram-negative bacterial infection at […], iv; type: ADME, organism-based; parameters: route intravenous; conditions: in vivo; summary of the method: as §1

Work on `CCC(C)CCCCC(=O)N[C@@H](CCNCS(=O)(=O)O)C(=O)N[C@H](C(=O)N[C@@H](CCNCS(=O)(=O)O)C(=O)N[C@H]1CCNC(=O)[C@H]([C@@H](C)O)NC(=O)[C@H](CCNCS(=O)(=O)O)NC(=O)[C@H](CCNCS(=O)(=O)O)NC(=O)[C@H](CC(C)C)NC(=O)[C@@H](CC(C)C)NC(=O)[C@H](CCNCS(=O)(=O)O)NC1=O)[C@@H](C)O.CS(=O)(=O)O` (stereo partly specified) [COLISTIN METHYLSULPHATE] yielded a Cmax [1] of 2930 ng/mL, an MIC [2] of at most 2 µg/mL and a half-life [3] of 2.3 h. The half-life [4] was 2.76 min, the MIC [5] was at most 2 µg/mL and the MIC [6] was at most 2 µg/mL. The Vd [7] was 13.5 L, the clearance [8] was 228 mL/min and the MIC [9] was at most 2 µg/mL. It also gave a concentration at 7 h [10] of 2300 ng/mL and a CL [11] of 133 L/h.
Compound COLISTIN has a Vd [12] of 189 L, a t1/2 [13] of 14.4 h and a t1/2 [14] of 14.4 h. It also gave a t1/2 [15] of 7.1 h and a CL [16] of 9.09 L/h.
